This passage reports IC50 and inhibition results from ChEMBL document CHEMBL4396964, “Synthesis, biological activities, and docking studies of d-pantolactone derivatives as novel FAS inhibitors” (Bioorg Med Chem, 2019).

The target in one assay is Fatty acid synthase (Mus musculus, UniProt P19096). Kind of assay: Inhibition of mouse FAS preincubated for 30 mins in presence of acetyl coenzyme A and NADPH followed by malonyl coenzyme A addition and measured after 3 mins by spectrophotometric analysis. In outline:
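Crude mouse-liver FAS (196.2 U/mg) preincubated with compound, NADPH and acetyl-CoA in K2HPO4 buffer pH 7.0 at 37 °C for 30 min. Malonyl-CoA then added, and NADPH oxidation followed at 340 nm for 3 min at 37 °C. Inhibition computed against a compound-free control. IC50 from at least five concentrations, each in triplicate; mean ± SE of three experiments.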

The next assay has as its system HepG2. Conditions: Homo sapiens, at 10 µM.
The target of assay [1] is Fatty acid synthase (Mus musculus) (UniProt P19096). Kind of assay: Inhibition of mouse FAS at 80 uM preincubated for 30 mins in presence of acetyl coenzyme A and NADPH followed by malonyl coenzyme A addition and measured after 3 mins by spectrophotometric analysis.

As usually defined, the IC50 is the midpoint of a concentration-inhibition curve.

Activity calls are given as the source filed them. No cut-off for these calls is given here.

Chain of Fatty acid synthase (Mus musculus) (P19096 whole entry): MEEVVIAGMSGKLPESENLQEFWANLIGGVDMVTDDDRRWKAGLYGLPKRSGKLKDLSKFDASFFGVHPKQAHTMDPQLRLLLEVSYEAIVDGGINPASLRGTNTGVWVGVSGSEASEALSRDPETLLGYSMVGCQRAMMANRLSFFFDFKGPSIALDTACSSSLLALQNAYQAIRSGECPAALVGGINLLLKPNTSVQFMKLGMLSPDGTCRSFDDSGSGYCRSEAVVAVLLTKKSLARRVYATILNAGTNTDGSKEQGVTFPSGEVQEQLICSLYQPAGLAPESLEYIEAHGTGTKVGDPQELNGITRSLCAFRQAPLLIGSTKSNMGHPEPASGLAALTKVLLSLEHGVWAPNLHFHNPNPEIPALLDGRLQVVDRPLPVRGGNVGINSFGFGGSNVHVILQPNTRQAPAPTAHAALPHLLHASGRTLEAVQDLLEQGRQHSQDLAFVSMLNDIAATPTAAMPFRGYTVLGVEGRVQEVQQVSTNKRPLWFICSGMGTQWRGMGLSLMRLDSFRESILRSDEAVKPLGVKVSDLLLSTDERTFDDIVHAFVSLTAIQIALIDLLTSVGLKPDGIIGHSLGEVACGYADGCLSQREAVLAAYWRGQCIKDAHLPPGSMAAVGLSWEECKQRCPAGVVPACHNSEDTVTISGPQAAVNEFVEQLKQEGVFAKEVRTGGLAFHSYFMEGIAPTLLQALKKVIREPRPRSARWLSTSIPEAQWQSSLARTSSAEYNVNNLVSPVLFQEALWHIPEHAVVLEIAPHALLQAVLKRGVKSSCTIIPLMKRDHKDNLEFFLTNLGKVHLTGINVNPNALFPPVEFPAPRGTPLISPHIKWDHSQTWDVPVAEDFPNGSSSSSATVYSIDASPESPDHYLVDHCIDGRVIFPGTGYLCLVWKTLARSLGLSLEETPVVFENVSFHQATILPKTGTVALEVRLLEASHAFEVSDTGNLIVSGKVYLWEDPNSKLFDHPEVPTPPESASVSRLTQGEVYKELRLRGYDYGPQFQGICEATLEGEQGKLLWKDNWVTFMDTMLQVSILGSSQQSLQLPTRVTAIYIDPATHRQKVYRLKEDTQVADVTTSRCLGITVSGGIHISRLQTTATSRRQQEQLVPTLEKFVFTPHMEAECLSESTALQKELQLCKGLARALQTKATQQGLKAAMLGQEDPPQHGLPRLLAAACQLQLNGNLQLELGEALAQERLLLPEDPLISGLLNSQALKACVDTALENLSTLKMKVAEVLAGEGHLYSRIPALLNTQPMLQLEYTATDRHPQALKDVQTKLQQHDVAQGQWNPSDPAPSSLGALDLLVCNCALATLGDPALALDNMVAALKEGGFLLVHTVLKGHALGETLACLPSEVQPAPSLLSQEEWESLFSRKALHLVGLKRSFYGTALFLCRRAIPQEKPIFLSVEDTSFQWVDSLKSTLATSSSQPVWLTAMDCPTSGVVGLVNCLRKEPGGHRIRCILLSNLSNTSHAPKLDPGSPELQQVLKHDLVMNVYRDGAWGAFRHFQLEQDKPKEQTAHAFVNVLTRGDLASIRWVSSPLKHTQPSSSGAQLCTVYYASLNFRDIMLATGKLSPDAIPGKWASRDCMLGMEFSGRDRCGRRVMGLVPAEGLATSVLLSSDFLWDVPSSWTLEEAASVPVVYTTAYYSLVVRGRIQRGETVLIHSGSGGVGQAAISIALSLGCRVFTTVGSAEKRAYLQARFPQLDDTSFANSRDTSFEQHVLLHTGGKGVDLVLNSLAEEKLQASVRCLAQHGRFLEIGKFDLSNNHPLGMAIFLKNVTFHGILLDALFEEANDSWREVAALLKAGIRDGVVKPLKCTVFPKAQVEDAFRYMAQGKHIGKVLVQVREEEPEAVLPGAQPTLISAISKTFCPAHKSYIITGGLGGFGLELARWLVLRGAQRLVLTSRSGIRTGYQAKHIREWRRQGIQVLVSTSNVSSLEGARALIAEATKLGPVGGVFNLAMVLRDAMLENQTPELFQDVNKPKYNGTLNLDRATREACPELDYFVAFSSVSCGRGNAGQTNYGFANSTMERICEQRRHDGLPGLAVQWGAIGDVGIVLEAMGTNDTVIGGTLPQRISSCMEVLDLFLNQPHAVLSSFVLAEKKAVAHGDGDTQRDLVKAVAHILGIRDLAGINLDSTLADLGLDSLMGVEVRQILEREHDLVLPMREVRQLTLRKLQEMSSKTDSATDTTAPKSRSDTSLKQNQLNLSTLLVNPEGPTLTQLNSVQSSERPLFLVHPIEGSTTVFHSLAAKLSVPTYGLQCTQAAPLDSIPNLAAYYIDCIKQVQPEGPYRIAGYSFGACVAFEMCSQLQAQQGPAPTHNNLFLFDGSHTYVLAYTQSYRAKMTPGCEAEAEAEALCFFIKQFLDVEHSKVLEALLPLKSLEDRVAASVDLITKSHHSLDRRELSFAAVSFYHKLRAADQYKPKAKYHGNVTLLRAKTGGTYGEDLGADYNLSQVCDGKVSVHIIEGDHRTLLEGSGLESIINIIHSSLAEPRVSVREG
Chain of Fatty acid synthase (P19096 whole entry): as above

Turning to `CCCCc1ccc(C(=O)O[C@H]2C(=O)OCC2(C)C)cc1`, on Fatty acid synthase, the half-inhibitory concentration (IC50) worked out at 27.7 µM. With `COc1ccc(C(=O)O[C@H]2C(=O)OCC2(C)C)cc1`, the IC50 at Fatty acid synthase came out at 13.7 µM. Further, in the assay on HepG2, the inhibition result was “Active”. Regarding `CCOc1ccc(C(=O)O[C@H]2C(=O)OCC2(C)C)cc1`, in assay [1], the inhibition result was “inactive”. `CCCCCCCCCCCC(=O)O[C@H]1C(=O)OCC1(C)C`: on Fatty acid synthase, the concentration for half-maximal inhibition (IC50) was 15.2 µM. Further, in the assay with HepG2, the inhibition entry was “Active”. On to `CCCC(=O)O[C@H]1C(=O)OCC1(C)C`, for which the IC50 on Fatty acid synthase was 28.2 µM. On to `Cc1ccc(C(=O)O[C@H]2C(=O)OCC2(C)C)cc1`, for which the half-maximal inhibitory concentration (IC50) at Fatty acid synthase came out at 17.2 µM. Further, the inhibition result with HepG2 is “inactive”. `CC1(C)COC(=O)[C@@H]1OC(=O)c1ccc(C#N)cc1`: at Fatty acid synthase, the IC50 came out at 21.5 µM. For the same molecule, in the assay with HepG2, the inhibition result is “Active”.

`CC1(C)COC(=O)[C@@H]1O`: in assay [1], the inhibition entry was “inactive”. As to `C=C1C(=O)OC(CCCCCCCC)C1C(=O)O` (configuration not stated), the concentration for half-maximal inhibition (IC50) on Fatty acid synthase was 13.9 µM. For the same molecule, the inhibition result in the assay on HepG2 is “Active”.

Consider `CCCCCCCCCCCCCCCCCC(=O)O[C@H]1C(=O)OCC1(C)C`, for which, in assay [1], the inhibition result is “inactive”. In the case of `CC1(C)COC(=O)[C@@H]1OC(=O)c1ccc(I)cc1`, in assay [1], the inhibition entry was “inactive”.

For `CC1(C)COC(=O)[C@@H]1OC(=O)c1ccc(F)cc1`, the inhibition entry in assay [1] was “inactive”. `CCCCCC(=O)O[C@H]1C(=O)OCC1(C)C`: the half-inhibitory concentration (IC50) on Fatty acid synthase is 23.3 µM. Moreover, the inhibition entry in the assay with HepG2 was “Active”.

Take `CC1(C)COC(=O)[C@@H]1OC(=O)c1ccc(Cl)cc1`: the IC50 on Fatty acid synthase is 19.2 µM. For the same molecule, the inhibition result in the assay with HepG2 is “Active”. The like results for `CCCCCCCC(=O)O[C@H]1C(=O)OCC1(C)C` were, in that order, 20.8 µM and “Active”. As for `CC1(C)COC(=O)[C@@H]1OC(=O)c1ccccc1`, on Fatty acid synthase, the IC50 stood at 23 µM. In addition, the inhibition result with HepG2 was “inactive”. For `CC1(C)COC(=O)[C@@H]1OC(=O)c1ccc(Br)cc1`, in assay [1], the inhibition result is “inactive”. Take `CC(C)Cc1ccc(C(C)C(=O)O[C@H]2C(=O)OCC2(C)C)cc1` (some centres not stated): at Fatty acid synthase, the IC50 was 28.2 µM. Still for that read-out and setting: then `CC(=O)O[C@H]1C(=O)OCC1(C)C`, with 33.2 µM.

`CC(=O)Oc1cc(C(=O)O[C@H]2C(=O)OCC2(C)C)cc(OC(C)=O)c1OC(C)=O`: the 50% inhibitory concentration (IC50) on Fatty acid synthase is 13.9 µM. Also, the inhibition entry in the assay with HepG2 was “Active”.

As to `CCCCCCCCCCCCCCCC(=O)O[C@H]1C(=O)OCC1(C)C`, the half-maximal inhibitory concentration (IC50) at Fatty acid synthase was determined as 19.6 µM. Further, in the assay with HepG2, the inhibition entry was “Active”.
